Calls of active or inactive are those of the source. No cut-off for these calls is given here.
Key:
[1] = test system: LNCaP; assay: Cell cycle arrest in human LNCAP cells assessed as accumulation at G1 phase at 40 uM after 24 hrs by propidium iodide staining based flow cytometry (reference value: 52.4%); assay type: functional
[2] = test system: LNCaP; assay: Cell cycle arrest in human LNCAP cells assessed as accumulation at S phase at 40 uM after 24 hrs by propidium iodide staining based flow cytometry (reference value: 37.5%); assay type: functional
[3] = test system: LNCaP; assay: Cell cycle arrest in human LNCAP cells assessed as accumulation at G2 phase at 40 uM after 24 hrs by propidium iodide staining based flow cytometry (reference value: 9.83%); assay type: functional
[4] = test system: LNCaP; assay: Cell cycle arrest in human LNCAP cells assessed as accumulation at less G1 phase at 40 uM after 24 hrs by propidium iodide staining based flow cytometry (reference value: 1.5%); assay type: functional
[5] = test system: LNCaP; assay: Cell cycle arrest in human LNCAP cells assessed as accumulation at greater G2 phase at 40 uM after 24 hrs by propidium iodide staining based flow cytometry (reference value: -0.37%); assay type: functional
[6] = test system: LNCaP; assay: Antiproliferative activity against human LNCAP cells after 72 hrs by MTS assay; assay type: functional, cell-based
How it was run: (§1)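 Seeded at 4,500 cells per well and exposed to compound in triplicate for 72 h. LNCaP were cultured in phenol-red-free RPMI-1640 and DU145 in EMEM, each with 10% FBS and penicillin/streptomycin, at 37 °C under 5% CO2. Viability was read by MTS. IC50 came from dose-response curve fitting. For combination lines, genistein was given together with enzalutamide.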

[7] = test system: LNCaP; assay: Antiproliferative activity against human LNCAP cells after 72 hrs in presence of enzalutamide by MTS assay; assay type: functional, cell-based; how it was run: as §1
[8] = test system: LNCaP; assay: Antiproliferative activity against human LNCAP cells; assay type: functional, cell-based
[9] = test system: DU-145; assay: Antiproliferative activity against human DU145 cells after 72 hrs in presence of enzalutamide by MTS assay; assay type: functional, cell-based; how it was run: as §1
[10] = test system: LNCaP; assay: Antiproliferative activity against human LNCAP cells assessed as cell survival at 100 uM after 72 hrs in presence of enzalutamide by MTS assay relative to control; assay type: functional; details: read-out: Survival
How it was run: (§2)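 LNCaP (phenol-red free RPMI-1640) or DU145 (EMEM), each with 10% FBS and penicillin/streptomycin, at 37 °C in 5% CO2. Cells seeded at 4,500 per well and exposed to compound in triplicate for 72 h. Viability read by MTS. Curves are the average of triplicate experiments, with IC50 taken from curve fitting.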

[11] = test system: PC-3; assay: Antiproliferative activity against human AR negative PC3 cells at 50 uM after 72 hrs by MTS assay relative to control; assay type: functional
How it was run: (§3)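 PC3, C4-2 and 22Rv1 prostate cancer cells treated in serum-fed medium with a range of doses, up to 50 μM. Growth read at 72 h post-treatment by MTS assay as percent of control. Data are averages of two independent experiments, each done in duplicate.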

[12] = test system: LNCaP C4-2; assay: Antiproliferative activity against human AR positive C4-2 cells at 50 uM after 72 hrs by MTS assay relative to control; assay type: functional; how it was run: as §3
[13] = test system: CWR22R; assay: Antiproliferative activity against human 22Rv1 cells harboring truncated AR at 50 uM after 72 hrs by MTS assay relative to control; assay type: functional; how it was run: as §3
[14] = species on record: Homo sapiens; assay: Inhibition of HDAC6/HSP90 in human LNCAP cells assessed as downregulation of AR protein level at 2.5 uM after 24 hrs by Western blot method; assay type: cell-based
How it was run: (§4)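 LNCaP seeded at 10^6 cells/dish 24 h before a 24 h compound treatment, with DMSO as control. Lysates were made in CelLyticM with protease inhibitors and quantified by Bradford. Equal protein was run on SDS-PAGE at 100 V for 2 h, transferred to nitrocellulose, and probed for AR, with actin as loading control.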

[15] = test system: LNCaP; assay: Cell cycle arrest in human LNCAP cells assessed as accumulation at G1 phase at 25 uM after 24 hrs by propidium iodide staining based flow cytometry (reference value: 52.4%); assay type: functional
[16] = test system: LNCaP; assay: Cell cycle arrest in human LNCAP cells assessed as accumulation at S phase at 25 uM after 24 hrs by propidium iodide staining based flow cytometry (reference value: 37.5%); assay type: functional
[17] = test system: LNCaP; assay: Cell cycle arrest in human LNCAP cells assessed as accumulation at G2 phase at 25 uM after 24 hrs by propidium iodide staining based flow cytometry (reference value: 9.83%); assay type: functional
[18] = test system: LNCaP; assay: Cell cycle arrest in human LNCAP cells assessed as accumulation at less G1 phase at 25 uM after 24 hrs by propidium iodide staining based flow cytometry (reference value: 1.5%); assay type: functional
[19] = test system: LNCaP; assay: Cell cycle arrest in human LNCAP cells assessed as accumulation at greater G2 phase at 25 uM after 24 hrs by propidium iodide staining based flow cytometry (reference value: -0.37%); assay type: functional
[20] = test system: DU-145; assay: Antiproliferative activity against human DU145 cells after 72 hrs by MTS assay; assay type: functional, cell-based; how it was run: as §1
[21] = test system: LNCaP; assay: Antiproliferative activity against human LNCAP cells assessed as cell survival up to 100 uM after 72 hrs by MTS assay relative to control; assay type: functional; how it was run: as §2
[22] = test system: DU-145; assay: Antiproliferative activity against human DU145 cells assessed as cell survival up to 100 uM after 72 hrs by MTS assay relative to control; assay type: functional; how it was run: as §2
[23] = test system: PC-3; assay: Antiproliferative activity against human AR negative PC3 cells at 2.5 uM after 72 hrs by MTS assay relative to control; assay type: functional; how it was run: as §3
[24] = test system: LNCaP C4-2; assay: Antiproliferative activity against human AR positive C4-2 cells at 1.25 uM after 72 hrs by MTS assay relative to control; assay type: functional; how it was run: as §3
[25] = test system: CWR22R; assay: Antiproliferative activity against human 22Rv1 cells harboring truncated AR at 1.25 uM after 72 hrs by MTS assay relative to control; assay type: functional; how it was run: as §3
[26] = test system: LNCaP; assay: Downregulation of AR protein level in human LNCAP cells after 24 hrs by Western blot method; assay type: functional, cell-based; how it was run: as §4
[27] = test system: LNCaP; assay: Downregulation of AR protein level in human LNCAP cells at 1.25 to 2.5 uM after 24 hrs in presence of proteasome inhibitor bortezomib by Western blot method; assay type: functional, cell-based
How it was run: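 LNCaP seeded at 10^6 cells/dish and pretreated with bortezomib at 20 nM or 40 nM for 2 h. Cells were then exposed to compound for 24 h. AR protein was assessed by immunoblot after Bradford-normalized SDS-PAGE (100 V, 2 h) and nitrocellulose transfer, with actin as loading control.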

[28] = test system: LNCaP; assay: Cell cycle arrest in human LNCAP cells assessed as accumulation at G1 phase at 2.5 uM after 24 hrs by propidium iodide staining based flow cytometry (reference value: 52.4%); assay type: functional
[29] = test system: LNCaP; assay: Cell cycle arrest in human LNCAP cells assessed as accumulation at S phase at 2.5 uM after 24 hrs by propidium iodide staining based flow cytometry (reference value: 37.5%); assay type: functional
[30] = test system: LNCaP; assay: Cell cycle arrest in human LNCAP cells assessed as accumulation at G2 phase at 2.5 uM after 24 hrs by propidium iodide staining based flow cytometry (reference value: 9.83%); assay type: functional
[31] = test system: LNCaP; assay: Cell cycle arrest in human LNCAP cells assessed as accumulation at less G1 phase at 2.5 uM after 24 hrs by propidium iodide staining based flow cytometry (reference value: 1.5%); assay type: functional
[32] = test system: LNCaP; assay: Cell cycle arrest in human LNCAP cells assessed as accumulation at greater G2 phase at 2.5 uM after 24 hrs by propidium iodide staining based flow cytometry (reference value: -0.37%); assay type: functional
[33] = test system: LNCaP; assay: Cell cycle arrest in human LNCAP cells assessed as accumulation at G1 phase at 5 uM after 24 hrs by propidium iodide staining based flow cytometry (reference value: 52.4%); assay type: functional
[34] = test system: LNCaP; assay: Cell cycle arrest in human LNCAP cells assessed as accumulation at S phase at 5 uM after 24 hrs by propidium iodide staining based flow cytometry (reference value: 37.5%); assay type: functional
[35] = test system: LNCaP; assay: Cell cycle arrest in human LNCAP cells assessed as accumulation at G2 phase at 5 uM after 24 hrs by propidium iodide staining based flow cytometry (reference value: 9.83%); assay type: functional
[36] = test system: LNCaP; assay: Cell cycle arrest in human LNCAP cells assessed as accumulation at less G1 phase at 5 uM after 24 hrs by propidium iodide staining based flow cytometry (reference value: 1.5%); assay type: functional
[37] = test system: LNCaP; assay: Cell cycle arrest in human LNCAP cells assessed as accumulation at greater G2 phase at 5 uM after 24 hrs by propidium iodide staining based flow cytometry (reference value: -0.37%); assay type: functional
[38] = test system: CWR22R; assay: Antiproliferative activity against human 22Rv1 cells harboring truncated AR up to 25 uM after 72 hrs by MTS assay; assay type: functional, cell-based; how it was run: as §3

Compound: C#CCCCCN1C(=O)N(c2ccc(C#N)c(C(F)(F)F)c2)C(=O)C1(C)C
- Activity [1]: 33.1%
- Activity [2]: 54.2%
- Activity [3]: 13.4%
- Activity [4]: -0.44%
- Activity [5]: -0.21%

Compound: O=c1c(-c2ccc(O)cc2)coc2cc(O)cc(O)c12 [GENISTEIN]
- IC50 [6]: 24 µM
- IC50 [7]: 31.7 µM
- IC50 [8]: 10 to 40 µM
- Activity [9]: Dose-dependent effect
- viability at 100 µM [10]: 40%
- Activity [11]: 40%
- Activity [12]: 40%
- Activity [13]: 40%
- inhibition [14]: Active
- Activity [15]: 37.1%
- Activity [16]: 52.5%
- Activity [17]: 9.34%
- Activity [18]: -0.34%
- Activity [19]: 0.21%

Compound: CC1(C)C(=O)N(c2ccc(C#N)c(C(F)(F)F)c2)C(=O)N1CCCCc1cn(CCOCCOCCOCCOCCOCCOCCOCCOc2cc(O)c3c(=O)c(-c4ccc(O)cc4)coc3c2)nn1
- IC50 [6]: 1.4 µM
- IC50 ([20]; DU-145, 72 h): 3.4 µM
- Survival [21]: <40%
- Survival [22]: <40%
- Activity [23]: 5 - 10%
- Activity [24]: 50%
- Activity [25]: 15 - 20%
- Activity [26]: Dose-dependent effect
- Activity [27]: Active
- Activity [28]: 34%
- Activity [29]: 54.7%
- Activity [30]: 10.6%
- Activity [31]: -0.094%
- Activity [32]: 0.55%
- Activity [33]: 39.2%
- Activity [34]: 50.8%
- Activity [35]: 11.3%
- Activity [36]: -0.92%
- Activity [37]: -0.63%

Compound: CNC(=O)c1ccc(N2C(=S)N(c3ccc(C#N)c(C(F)(F)F)c3)C(=O)C2(C)C)cc1F
- Activity [38]: Active

Compound: CC1(C)C(=O)N(c2ccc(C#N)c(C(F)(F)F)c2)C(=S)N1c1ccc(-c2cn(CCOCCOCCOCCOCCOCCOCCOCCOc3cc(O)c4c(=O)c(-c5ccc(O)cc5)coc4c3)nn2)cc1
- Activity [6]: inactive
- Activity [20]: inactive

Compound: CC1(C)C(=O)N(c2ccc(C#N)c(C(F)(F)F)c2)C(=S)N1c1ccc(-c2cn(CCOc3cc(O)c4c(=O)c(-c5ccc(O)cc5)coc4c3)nn2)cc1
- Activity [6]: inactive
- Activity [20]: inactive

Compound: CC1(C)C(=O)N(c2ccc(C#N)c(C(F)(F)F)c2)C(=S)N1Cc1ccc(-c2cn(CCOCCOCCOCCOCCOCCOCCOCCOc3cc(O)c4c(=O)c(-c5ccc(O)cc5)coc4c3)nn2)cc1
- Activity [6]: inactive
- Activity [20]: inactive

Compound: CC1(C)C(=O)N(c2ccc(C#N)c(C(F)(F)F)c2)C(=S)N1Cc1ccc(-c2cn(CCOc3cc(O)c4c(=O)c(-c5ccc(O)cc5)coc4c3)nn2)cc1
- Activity [6]: inactive
- Activity [20]: inactive

Compound: CC1(C)C(=O)N(c2ccc(C#N)c(C(F)(F)F)c2)C(=O)N1CCCCc1cn(CCOc2cc(O)c3c(=O)c(-c4ccc(O)cc4)coc3c2)nn1
- Activity [6]: inactive
- Activity [20]: inactive

From ChEMBL document CHEMBL4219079, “Design, synthesis, and evaluation of the antiproliferative activity of hydantoin-derived antiandrogen-genistein conjugates” (Bioorg Med Chem, 2018)
